Consider one molecule from ChEMBL document CHEMBL3616378 (J Med Chem, 2015).

Bounds are passed on as bounds.

The nature of series [1]: Half life in Sprague-Dawley rat at 3 mg/kg, ip. The note with it: in vivo. Type of series: ADME, organism-based. The method in brief: (§1)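 Fasted male Sprague–Dawley rats (~250 g) received a single dose of compound dissolved in water and adjusted to pH 7–7.5 with NaOH, given iv, by oral gavage or ip. Serial blood samples (11–12 per rat) were drawn from a jugular vein catheter into EDTA and kept frozen. Plasma was mixed with methanol:water (1:1) containing an analogue internal standard for analysis. Mean plasma parameters are reported.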

A short description of series [2]: Plasma concentration in Sprague-Dawley rat at 10 mg/kg, ip after 0.5 hrs. It counts as ADME, organism-based. Summed up: (§2)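 Separate experiment: single ip doses of 1, 3 and 10 mg/kg to rats, compound in water adjusted to pH 7–7.5 with NaOH; plasma (with csf) sampled at 0.5, 1 and 4 h; mean plasma concentrations ± SEM reported.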
Series [3] in a line: Bioavailability in Sprague-Dawley rat at 3 mg/kg, ip. Type of series: ADME, organism-based. The following applies: in vivo. The method in brief: as §1
In series [4] the target is Metabotropic glutamate receptor 3 (Homo sapiens, UniProt Q14832, D279E/Q306L). As to the kind of experiment: Agonist activity at human recombinant mGlu3 receptor D279E and Q306L mutant expressed in AV12 cells assessed as stimulation of Ca2+ mobilization after 1 hr by FLIPR assay. It counts as functional, cell-based. For orientation: Calcium assays in cells follow changes in intracellular calcium, usually with a dye or a luminescent sensor.

The species entered for series [5] is Rattus norvegicus. As to the kind of experiment: Toxicity in Sprague-Dawley rat assessed as impairment of neuromuscular coordination at 300 nM of cerebrospinal fluid concentration by rotarod test. It counts as organism-based. The note with it: in vivo, 0.3 µM.
Series [6] in a line: Plasma concentration in Sprague-Dawley rat at 10 mg/kg, ip after 4 hrs. Type of series: ADME, organism-based. Summed up:
as §2

In series [7] the target is Metabotropic glutamate receptor 2 (Homo sapiens, UniProt Q14416, L300Q). As to the kind of experiment: Agonist activity at human recombinant mGlu2 receptor L300Q mutant expressed in AV12 cells assessed as stimulation of Ca2+ mobilization after 1 hr by FLIPR assay. Type of series: functional, cell-based.
The target of series [8] is Metabotropic glutamate receptor 7 (Homo sapiens, UniProt Q14831). In words: Antagonist activity at human recombinant mGlu7 receptor expressed in AV12 cells assessed as inhibition of glutamate-stimulated Ca2+ mobilization after 1 hr by FLIPR assay. It counts as functional, cell-based.
The target of series [9] is CYP2D6 (Homo sapiens, UniProt P10635). As to the kind of experiment: Inhibition of human CYP2D6 at 10 uM. Type of series: ADME. The method in brief:
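Inhibition of human CYP isoforms was measured with the compound tested at 10 µM.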

Series [10] is described as follows: Volume of distribution at steady state in Sprague-Dawley rat at 1 mg/kg, iv. The following applies: in vivo, read-out: Vdss. Type of series: ADME, organism-based. Summed up: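 Compound dissolved in water, pH adjusted to 7–7.5 with NaOH; single dose to fasted male Sprague–Dawley rats (~250 g) by oral gavage, intravenous or intraperitoneal route. Serial blood (11–12 samples per rat) from jugular vein catheter into EDTA tubes, centrifuged, frozen; 25 µL plasma mixed with methanol:water (1:1) containing analogue internal standard.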

The nature of series [11]: AUC (0 to 24 hrs) in Sprague-Dawley rat at 5 mg/kg, po. Type of series: ADME, organism-based. Set-up: time < 24 hr, dose 5 mg/kg, route oral. The note with it: in vivo. Summed up: as §1

Metabotropic glutamate receptor 2, sequence (Q14416 19-872 L300Q limits assumed): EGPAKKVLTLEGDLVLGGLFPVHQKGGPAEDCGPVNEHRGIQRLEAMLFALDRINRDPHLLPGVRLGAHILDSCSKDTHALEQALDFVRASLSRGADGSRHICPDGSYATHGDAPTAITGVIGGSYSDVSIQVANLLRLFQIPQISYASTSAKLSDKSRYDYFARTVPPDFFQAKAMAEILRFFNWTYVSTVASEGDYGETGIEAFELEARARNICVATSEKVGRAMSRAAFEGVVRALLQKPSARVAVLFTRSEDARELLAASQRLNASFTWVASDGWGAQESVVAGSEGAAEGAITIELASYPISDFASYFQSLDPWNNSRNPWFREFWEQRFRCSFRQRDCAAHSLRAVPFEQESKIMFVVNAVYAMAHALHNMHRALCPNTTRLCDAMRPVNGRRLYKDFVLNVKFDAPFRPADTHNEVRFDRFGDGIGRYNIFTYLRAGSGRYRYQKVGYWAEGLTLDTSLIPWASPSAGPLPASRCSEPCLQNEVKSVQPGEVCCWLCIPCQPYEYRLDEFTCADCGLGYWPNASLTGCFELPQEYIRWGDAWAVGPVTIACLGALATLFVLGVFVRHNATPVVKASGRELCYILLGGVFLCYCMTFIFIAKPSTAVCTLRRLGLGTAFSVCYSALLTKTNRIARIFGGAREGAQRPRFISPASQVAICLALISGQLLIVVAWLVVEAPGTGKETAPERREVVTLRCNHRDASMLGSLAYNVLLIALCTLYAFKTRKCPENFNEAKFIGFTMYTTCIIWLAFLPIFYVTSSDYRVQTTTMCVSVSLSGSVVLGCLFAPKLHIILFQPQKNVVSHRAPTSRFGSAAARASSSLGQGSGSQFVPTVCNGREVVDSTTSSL
CYP2D6, sequence (P10635 whole entry, canonical isoform): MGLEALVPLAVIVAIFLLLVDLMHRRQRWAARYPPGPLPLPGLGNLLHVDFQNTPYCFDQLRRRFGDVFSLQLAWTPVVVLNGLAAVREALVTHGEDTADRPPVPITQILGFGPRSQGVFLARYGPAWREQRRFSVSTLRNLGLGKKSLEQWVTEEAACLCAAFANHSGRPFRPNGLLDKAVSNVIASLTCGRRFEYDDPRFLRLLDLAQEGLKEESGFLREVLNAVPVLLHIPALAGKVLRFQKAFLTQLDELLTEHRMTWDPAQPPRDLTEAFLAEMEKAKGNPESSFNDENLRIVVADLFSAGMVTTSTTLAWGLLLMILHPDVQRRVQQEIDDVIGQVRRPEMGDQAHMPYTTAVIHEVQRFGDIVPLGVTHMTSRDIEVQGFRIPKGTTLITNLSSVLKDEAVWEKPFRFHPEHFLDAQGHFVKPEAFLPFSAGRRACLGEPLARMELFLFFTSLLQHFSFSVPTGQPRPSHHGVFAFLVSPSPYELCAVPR
Metabotropic glutamate receptor 7, sequence (Q14831 whole entry): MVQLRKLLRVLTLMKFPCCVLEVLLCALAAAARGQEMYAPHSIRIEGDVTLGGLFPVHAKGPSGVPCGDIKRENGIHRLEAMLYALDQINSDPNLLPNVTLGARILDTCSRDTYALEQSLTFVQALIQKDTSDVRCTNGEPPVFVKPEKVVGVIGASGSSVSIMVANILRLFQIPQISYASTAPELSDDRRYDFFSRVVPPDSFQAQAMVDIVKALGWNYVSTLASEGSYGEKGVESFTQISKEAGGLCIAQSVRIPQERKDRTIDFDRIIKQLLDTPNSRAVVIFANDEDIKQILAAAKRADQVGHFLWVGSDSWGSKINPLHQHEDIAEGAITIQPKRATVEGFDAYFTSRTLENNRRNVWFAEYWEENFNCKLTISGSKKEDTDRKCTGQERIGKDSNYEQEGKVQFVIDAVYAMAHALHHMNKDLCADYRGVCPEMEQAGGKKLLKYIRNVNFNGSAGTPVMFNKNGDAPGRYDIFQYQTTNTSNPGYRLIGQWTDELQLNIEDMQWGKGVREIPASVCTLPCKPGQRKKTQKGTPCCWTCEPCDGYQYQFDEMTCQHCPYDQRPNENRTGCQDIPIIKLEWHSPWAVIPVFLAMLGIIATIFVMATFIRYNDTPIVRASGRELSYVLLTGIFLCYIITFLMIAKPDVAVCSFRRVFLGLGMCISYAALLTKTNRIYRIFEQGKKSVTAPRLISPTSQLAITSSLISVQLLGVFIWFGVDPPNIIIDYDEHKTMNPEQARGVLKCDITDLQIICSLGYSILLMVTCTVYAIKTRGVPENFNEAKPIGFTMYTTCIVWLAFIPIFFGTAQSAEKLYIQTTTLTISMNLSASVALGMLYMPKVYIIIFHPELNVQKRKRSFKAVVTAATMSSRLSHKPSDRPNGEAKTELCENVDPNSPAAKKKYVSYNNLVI
Metabotropic glutamate receptor 3, sequence (Q14832 23-879 D279E/Q306L limits assumed): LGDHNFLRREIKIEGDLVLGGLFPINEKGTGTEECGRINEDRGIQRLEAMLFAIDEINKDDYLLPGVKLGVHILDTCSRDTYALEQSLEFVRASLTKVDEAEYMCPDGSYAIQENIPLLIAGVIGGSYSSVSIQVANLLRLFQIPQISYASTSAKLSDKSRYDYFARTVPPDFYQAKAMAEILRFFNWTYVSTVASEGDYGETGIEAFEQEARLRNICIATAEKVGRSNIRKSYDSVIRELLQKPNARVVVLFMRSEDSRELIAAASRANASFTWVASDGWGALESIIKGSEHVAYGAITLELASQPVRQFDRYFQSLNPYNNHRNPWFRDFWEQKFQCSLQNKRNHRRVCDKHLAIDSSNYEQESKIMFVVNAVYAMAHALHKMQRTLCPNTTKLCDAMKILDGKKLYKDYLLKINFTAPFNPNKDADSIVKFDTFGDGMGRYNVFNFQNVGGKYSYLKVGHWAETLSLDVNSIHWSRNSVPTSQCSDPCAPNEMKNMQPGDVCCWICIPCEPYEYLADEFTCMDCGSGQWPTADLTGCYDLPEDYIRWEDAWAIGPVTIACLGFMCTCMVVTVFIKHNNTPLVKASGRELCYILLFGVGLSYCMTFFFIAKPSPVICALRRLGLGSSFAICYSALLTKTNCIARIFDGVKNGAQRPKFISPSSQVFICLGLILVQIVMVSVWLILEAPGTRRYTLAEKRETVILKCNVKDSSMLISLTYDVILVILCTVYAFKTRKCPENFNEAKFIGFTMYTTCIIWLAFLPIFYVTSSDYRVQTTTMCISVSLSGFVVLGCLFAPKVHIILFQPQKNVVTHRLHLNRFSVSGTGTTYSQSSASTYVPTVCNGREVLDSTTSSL

One may read the half-life as how long it takes for the measured level to halve. A word on the bioavailability: it is dose-corrected exposure relative to a reference, in per cent. As a reminder, the EC50 is the concentration at which the effect is half-maximal. As usually defined, the IC50 is the concentration that gives 50% inhibition. As a reminder, the inhibition is the relative decrease from the control value, in per cent. Higher therefore signals a strong effect. Broadly, the AUC(0-t) is exposure summed from dosing to a finite time, without extrapolation to infinity. `N[C@@]1(C(=O)O)C[C@@H](Sc2nc[nH]n2)[C@H]2[C@H](C(=O)O)[C@H]21` showed a half-life in series [1] of 3.2 h. This molecule also gave a concentration at 0.5 h in series [2] of 40.1 µM. Moreover, in series [3], the bioavailability is 73%. Moreover, the figures for the 50% effective concentration (EC50) in series [4] and in [7] were 1170 nM and 22.1 nM, respectively. Further, the Activity entry in series [5] was “Toxic”. The concentration at 4 h in series [6] is 3.02 µM. In addition, in series [8], the half-inhibitory concentration (IC50) was more than 12500 nM. Moreover, in series [9], the inhibition at 10 µM was less than 10%. In series [10], the Vd was found to be 1.01 L/kg. The molecule further came in with an AUC(0-t) at 24 h in series [11] of 1.01 µM·h.
